The record followed here is the RNAGym collection of RNA variant scans (doi:10.1126/science.aae0568).

Fewer inactive variants are shown than the library holds. Bounds are passed on as bounds.

B1: tRNA (parent)
chain: GUUCCGUUGGCGUAAUGGUAACGCGUCUCCCUCCUAAGGAGAAGACUGCGGGUUCGAGUCCCGUACGGAACG

The variants in the data set derive from B1. The experiment in a line: yeast fitness relative to wild type (ratio to wild type); higher = fitter; tRNA-Arg(CCU), competitive growth, 37 C, YPD. In outline: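 Start and end populations of a pooled competition were compared by 100-nucleotide paired-end sequencing of gene amplicons. The Saccharomyces cerevisiae strains carried tRNA-Arg(CCU) gene variants at the native genomic locus, synthesised with a 3% per-site mutation rate at 69 sites, and competed in YPD at 37°C for 24 hours in six parallel replicates. Darwinian fitness relative to wild type was based on the change in genotype frequencies. Genotypes required ≥ 100 starting reads, and estimates < 0.5 were set to 0.5.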
With GUUCCGUUGGCGUAAUGGUAAGGCGUCUCCCUCCUAAGGAGAAGUCAGCGGGUUCGAGUCCCGUACGGAACG [C22G A45U U47A], the yeast fitness is no more than 0.5. The result for GUUCCGUUGGCGUAAUGGUAAGGUGUCUCCCUCCUACGGAGAAGACUGCGCGUUUGAGUCCCGUACGGCUCG [C22G C24U A37C G51C C55U A69C A70U] reads 0.554. In the case of GUUCCGUUGGCGUAAUGGUAAGGCGUCUCCCUCCUAAGGAGAAGACUGCGGGUUCGAGUCCCGUACGGCACG [C22G A69C] it was 0.82; in that of GUUCCGUUGGCGUAAUGGUAAGGCGUCUCCCUCCUAAGGAGAAGACUGCGGGUUCGAGUCCCGUACGGUACG [C22G A69U], 0.903; in that of GUUCCGUUGGCGUAAUGGUAAGGCGUCUCCCUCCUAAGGAGAAGACUGCGGGUUCGUGUCUCGUACGGAACG [C22G A57U C61U], no more than 0.5.

For the variant GUUCCGUUGGCGUAAUGGUAAGGCGUCUCCCUCCUAAGGAGAAGACUGCGGGUUCGUGUCCCGUCGGGAACG [C22G A57U A65C C66G], the yeast fitness is no more than 0.5. The result for GUUCCGUUGGCGUAAUGGUAAGGCGUCUCCCUCCUAAGGAGAAGCCUGUGGGUUCGUGUCCAGUACGGAACG [C22G A45C C49U A57U C62A] reads 0.619; that for GUUCCGUUGGCGUAAUGGUAAGGUGUCUUGCUCCUAAGGAGAAGACUGCGGGUUCGAGUCCCGUACGGAACG [C22G C24U C29U C30G], 0.579; that for GUUCCGUUGGCGUAAUGGUAAGGCGUCUCCCUCCUAAGGAGAAGACUGCGGGUUCGCGUCCCGUACGGAACG [C22G A57C], 0.684.

Consider GUUCCGUUGGCGUAAUGGUAAGGCGUCUCCCUCCUAAGGAGAAGACUGCGGGUUCGGGUCCCGUACGGAACG [C22G A57G], for which the yeast fitness came to 0.676. The result for GUUCCGUUGGCGUAAUGGUAAGGCGUCUCCCUCCUAAGGAGAAGUCUCCGGGUUCGCGUCCCGUACUGAACG [C22G A45U G48C A57C G67U] reads no more than 0.5; that for GUUCCGUUGGCGUAAUGGUAAGGCGUCUCCCUCCUAAGGAGAAGGCUGCGGGUUCGAGUCCCGUACGGAACG [C22G A45G], 0.867. With GUUCCGUUGGCGUAAUGGUAAGGUGUCUCCCUCCUACGGAGAAGACUGCGCGUUUGAGUCCCGUACGGAUCG [C22G C24U A37C G51C C55U A70U], the yeast fitness is no more than 0.5. The result for GUUCCGUUGGCGUAAUGGUAAGGAGUCUCCCUCCUAAGGAGAAGACUGCGGGUUCGAGUCCCGUACGCAACG [C22G C24A G68C] reads no more than 0.5; that for GUUCCGUUGGCGUAAUGGUAAGGGGUCUCCCUCCUAAGGAGAAGACUGCAGGUUCGAGUCCCGUACGGAUCG [C22G C24G G50A A70U], no more than 0.5. With GUUCCGUUGGCGUAAUGGUAAGGAGUCUCCCUCCUAAGGAGAAGACUGCGGGUUCGAGUCGCGUAAGGAACG [C22G C24A C61G C66A], the yeast fitness is no more than 0.5. The result for GUUCCGUUGGCGUAAUGGUAAGGUGUCUUGCUCCUAAGGAGAAGACUGCGGGUUCGAGUCCCCUACGGAACG [C22G C24U C29U C30G G63C] reads no more than 0.5. Take GUUCCGUUGGCGUAAUGGUAAGGGGUGUCCCUCCUAAGGAGAAGACUGCGGGUUCGACUCCCGUACGGAACG [C22G C24G C27G G58C]: the yeast fitness is no more than 0.5.

As to GUUCCGUUGGCGUAAUGGUAAGGAGUCUCCCUCCUAAAGAGAAGACUGCGGGUUCGGGUCCCGUACGGAACG [C22G C24A G38A A57G], the yeast fitness is no more than 0.5. The result for GUUCCGUUGGCGUAAUGGUAAGGCGUCUCCCUCCUAAGGAGAAGACUGCGGGUUCGAGUCCCGUACGGAUCG [C22G A70U] reads 1.01.

For the variant GUUCCGUUGGCGUAAUGGUAAGGCGUCUCCCUCCUAAGGAGAAGACUGCGGGUUCGAGUCCCGUACGGACCG [C22G A70C], the yeast fitness was found to be 0.963. In the case of GUUCCGUUGGCGUAAUGGUAAGGGGUGUCCCUCCUAAGGAGAAGACUGCGGGUUCGAGUCCCGUACGGAACG [C22G C24G C27G] it was 0.766; in that of GUUCCGUUGGCGUAAUGGUAAGGCGUCUCCCUCCUAAGGAGAAGCCUGCGGGUUCGAGUCCCGUCCGGAACG [C22G A45C A65C], no more than 0.5. The result for GUUCCGUUGGCGUAAUGGUAAGGAGUCUCCCUCCUAAGGAGAAGACUGCGGGUUAGAGUCCCGUACGGAACG [C22G C24A C55A] reads no more than 0.5; that for GUUCCGUUGGCGUAAUGGUAAGGCGUCUCCCUCCUAAGGAGAAGACUGCGGGUUCGUGUCCCGUAUGGAACG [C22G A57U C66U], 0.524.

Regarding GUUCCGUUGGCGUAAUGGUAAGGCGUCUCCCUCCUAAGGAGAAGACUGCGGGUUCGUGUCCCCUACGGAACG [C22G A57U G63C], the yeast fitness was no more than 0.5. In the case of GUUCCGUUGGCGUAAUGGUAAGGCGUCUCCCUCCUAAGGAGAAGACUGCGGGUUCGAGUCCCGUACGGCGCG [C22G A69C A70G], the yeast fitness was 0.632.

In the case of GUUCCGUUGGCGUAAUGGUAAGGCGUCUCCCUCCUAAGGAGAAGACUGCGGGUUCGGGUCCCGUGCGGAACG [C22G A57G A65G], the yeast fitness is 0.624. As to GUUCCGUUGGCGUAAUGGUAAGGCGUCUCCCUCCUAAGGAGAAGACUGCGGGUUCGAGUCCCGUGCGGAACG [C22G A65G], the yeast fitness amounted to 0.932. For GUUCCGUUGGCGUAAUGGUAAGGCGUCUCCCUCCUAAGGAGAAGACUGCGGGUUCGAGUCCCGUUCGGAACG [C22G A65U], the yeast fitness was determined as 1.03.

For GUUCCGUUGGCGUAAUGGUAAGGGGUCUUCCUUCUACGGAGAAGACUGCGGAUUCGAGUCUCGUACGGAACG [C22G C24G C29U C33U A37C G52A C61U], the yeast fitness is no more than 0.5. GUUCCGUUGGCGUAAUGGUAAGGUGUCUUGCUCCUAAGGAGAAGACUGCGGGAACGAGUCCCGUACGGAACG [C22G C24U C29U C30G U53A U54A]: the yeast fitness is no more than 0.5. Turning to GUUCCGUUGGCGUAAUGGUAAGGCGUCUCCCUCCUAAGGAGAAGUCUGGGGGUUCGAGUCCCGUUCGGAACG [C22G A45U C49G A65U], the yeast fitness is no more than 0.5. The result for GUUCCGUUGGCGUAAUGGUAAGGGGUCUCCCUCCUAAGGAGAAGCCCGCGGGUUCGAGUCCCCUACGGAACG [C22G C24G A45C U47C G63C] reads no more than 0.5; that for GUUCCGUUGGCGUAAUGGUAAGGGGUCUCCCUCCUAAGGAGAAGACUGCGGGUUCGAGUCCCGUACGGAACG [C22G C24G], 0.595. Take GUUCCGUUGGCGUAAUGGUAAGGUGUCUCCCUCCUAAGGAGAAGACUGCGGGUUCGAGUCCCGUACGGAACG [C22G C24U]: the yeast fitness came to 0.894. In the case of GUUCCGUUGGCGUAAUGGUAAGGGGUCUCCCUCCUAAGGAGAAGACUGCAGGUUCGAGUCCCGUACGGCACG [C22G C24G G50A A69C], the yeast fitness was 0.574. In the case of GUUCCGUUGGCGUAAUGGUAAGGCGUCUCCCUCCUAAGGAGAAGCCUGCGGCUUCGUGUCCCGUACGGCACG [C22G A45C G52C A57U A69C], the yeast fitness amounted to 0.619.
